# Experimental data as given in publication PMC6088244 (Biochemistry, 2018).
# Like-named read-outs stand apart in the source and are kept apart here.
# Columns and labels:
# PDE4B2B = PDE4B2B (Homo sapiens, UniProt Q07343); experiment: PDE enzymatic assay with 3H-cAMP or 3H-cGMP as substrates; assay type: biochemical; conditions: IC50, PDE4B2B (152–528)
# How it was run: (§1)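 Recombinant PDE catalytic domains incubated at room temperature for 15 min in 20 mM Tris.HCl pH 7.5, 10 mM MgCl2, 0.5 mM DTT, with 3H-cAMP or 3H-cGMP at 20–40k cpm/assay. Stopped with 0.2 M ZnSO4. Product precipitated with 0.2 N Ba(OH)2. Unreacted substrate in supernatant counted by liquid scintillation. Nine inhibitor concentrations tested. Rolipram served as reference.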
# PDE7A1 (130–482) = PDE7A1 (130–482) (Homo sapiens, UniProt Q13946); experiment: as above; assay type: biochemical
# Chain of PDE7A1 (130–482) (Q13946 130-482): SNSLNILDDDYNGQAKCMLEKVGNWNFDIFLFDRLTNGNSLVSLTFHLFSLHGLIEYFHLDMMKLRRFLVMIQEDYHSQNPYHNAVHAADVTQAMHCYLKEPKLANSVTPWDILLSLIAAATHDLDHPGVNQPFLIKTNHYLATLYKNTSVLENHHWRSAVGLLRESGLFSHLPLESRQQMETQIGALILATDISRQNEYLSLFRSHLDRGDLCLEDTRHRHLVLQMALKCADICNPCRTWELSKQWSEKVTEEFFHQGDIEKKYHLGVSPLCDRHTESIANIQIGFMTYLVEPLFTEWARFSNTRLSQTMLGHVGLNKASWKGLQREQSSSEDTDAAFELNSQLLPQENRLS
# How it was run: as §1
# PDE11A4 (563–934) = biological target: T1, PDE11A4 (563–934) (Homo sapiens, UniProt Q9HCR9); experiment: PDE enzymatic assay with 3H-cAMP or 3H-cGMP as substrates; assay type: biochemical
# T1 sequence (Q9HCR9 563-933 limits assumed): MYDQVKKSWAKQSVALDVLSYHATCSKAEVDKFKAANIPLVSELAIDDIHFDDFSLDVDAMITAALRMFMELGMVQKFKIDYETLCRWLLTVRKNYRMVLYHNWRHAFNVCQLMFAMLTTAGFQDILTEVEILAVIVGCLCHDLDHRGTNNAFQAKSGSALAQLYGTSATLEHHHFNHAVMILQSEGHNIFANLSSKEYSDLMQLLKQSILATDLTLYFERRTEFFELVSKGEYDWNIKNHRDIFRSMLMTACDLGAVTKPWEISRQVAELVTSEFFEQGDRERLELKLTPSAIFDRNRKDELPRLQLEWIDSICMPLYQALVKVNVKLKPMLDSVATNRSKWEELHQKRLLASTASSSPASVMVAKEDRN
# How it was run: (§2)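 PDE catalytic domains were incubated with 20 mM Tris-HCl pH 7.5, 10 mM MgCl2, 0.5 mM DTT and 3H-cAMP or 3H-cGMP (20–40k cpm/assay) for 15 min at room temperature. The reaction was stopped with 0.2 M ZnSO4, and product was precipitated with 0.2 N Ba(OH)2. Supernatant radioactivity was scintillation-counted. Nine inhibitor concentrations were tested; rolipram was the reference.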
# PDE10A2 (448–789) = PDE10A2 (448–789) (Homo sapiens, UniProt Q9Y233); experiment: as above; assay type: biochemical
# Chain of PDE10A2 (448–789) (Q9Y233 714-1055): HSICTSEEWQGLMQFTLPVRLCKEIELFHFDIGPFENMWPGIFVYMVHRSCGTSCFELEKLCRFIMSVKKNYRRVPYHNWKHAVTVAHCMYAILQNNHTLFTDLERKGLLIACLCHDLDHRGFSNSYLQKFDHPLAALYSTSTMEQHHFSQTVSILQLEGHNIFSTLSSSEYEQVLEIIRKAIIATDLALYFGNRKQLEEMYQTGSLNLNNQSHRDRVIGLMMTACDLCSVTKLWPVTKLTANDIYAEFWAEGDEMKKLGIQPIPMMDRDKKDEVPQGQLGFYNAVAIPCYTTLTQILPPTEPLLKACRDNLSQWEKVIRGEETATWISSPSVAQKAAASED
# How it was run: as §2
# PDE3A1 (665–1141) = PDE3A1 (665–1141) (Homo sapiens, UniProt Q14432); experiment: as above; assay type: biochemical
# Chain of PDE3A1 (665–1141) (Q14432 665-1141): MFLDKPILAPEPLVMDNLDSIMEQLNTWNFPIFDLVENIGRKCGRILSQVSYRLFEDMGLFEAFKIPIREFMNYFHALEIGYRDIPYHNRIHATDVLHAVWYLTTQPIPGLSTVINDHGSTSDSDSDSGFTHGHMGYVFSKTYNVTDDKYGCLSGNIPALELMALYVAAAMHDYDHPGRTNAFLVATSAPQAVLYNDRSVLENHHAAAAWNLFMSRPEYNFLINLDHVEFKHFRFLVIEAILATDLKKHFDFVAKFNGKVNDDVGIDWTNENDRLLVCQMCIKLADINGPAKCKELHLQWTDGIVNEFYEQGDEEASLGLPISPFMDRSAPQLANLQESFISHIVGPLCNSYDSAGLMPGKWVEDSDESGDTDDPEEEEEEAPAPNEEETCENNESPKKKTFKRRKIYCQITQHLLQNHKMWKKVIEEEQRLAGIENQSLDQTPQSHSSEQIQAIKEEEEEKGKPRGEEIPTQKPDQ
# How it was run: as §2
# PDE2A3 (580–941) = PDE2A3 (580–941) (Homo sapiens, UniProt O00408); experiment: PDE enzymatic assay with 3H-cAMP or 3H-cGMP as substrates; assay type: biochemical
# Chain of PDE2A3 (580–941) (O00408 580-941): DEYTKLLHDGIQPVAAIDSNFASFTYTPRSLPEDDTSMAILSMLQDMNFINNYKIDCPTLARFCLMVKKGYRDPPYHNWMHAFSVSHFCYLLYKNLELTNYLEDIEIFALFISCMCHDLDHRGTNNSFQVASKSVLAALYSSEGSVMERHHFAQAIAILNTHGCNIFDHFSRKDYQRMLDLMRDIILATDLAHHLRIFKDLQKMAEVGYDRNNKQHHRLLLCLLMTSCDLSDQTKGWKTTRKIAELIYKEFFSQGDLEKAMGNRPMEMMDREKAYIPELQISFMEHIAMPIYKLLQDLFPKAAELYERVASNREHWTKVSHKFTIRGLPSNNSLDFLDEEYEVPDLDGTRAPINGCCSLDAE
# How it was run: as §1
# PDE9A1 (181–506) = PDE9A1 (181–506) (Homo sapiens, UniProt O76083); experiment: as above; assay type: biochemical
# Chain of PDE9A1 (181–506) (O76083 241-566): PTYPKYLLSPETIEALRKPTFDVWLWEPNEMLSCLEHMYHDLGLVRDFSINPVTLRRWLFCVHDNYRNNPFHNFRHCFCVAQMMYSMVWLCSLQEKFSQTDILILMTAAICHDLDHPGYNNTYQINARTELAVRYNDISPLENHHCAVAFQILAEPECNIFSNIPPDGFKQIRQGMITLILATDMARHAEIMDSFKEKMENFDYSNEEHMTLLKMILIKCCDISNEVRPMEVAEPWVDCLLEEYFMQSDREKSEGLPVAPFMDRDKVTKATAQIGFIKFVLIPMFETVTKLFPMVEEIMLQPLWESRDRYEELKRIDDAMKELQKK
# How it was run: as §1
# PDE8A1 (480–820) = PDE8A1 (480–820) (Homo sapiens, UniProt O60658); experiment: PDE enzymatic assay with 3H-cAMP or 3H-cGMP as substrates; assay type: biochemical
# Chain of PDE8A1 (480–820) (O60658 480-820): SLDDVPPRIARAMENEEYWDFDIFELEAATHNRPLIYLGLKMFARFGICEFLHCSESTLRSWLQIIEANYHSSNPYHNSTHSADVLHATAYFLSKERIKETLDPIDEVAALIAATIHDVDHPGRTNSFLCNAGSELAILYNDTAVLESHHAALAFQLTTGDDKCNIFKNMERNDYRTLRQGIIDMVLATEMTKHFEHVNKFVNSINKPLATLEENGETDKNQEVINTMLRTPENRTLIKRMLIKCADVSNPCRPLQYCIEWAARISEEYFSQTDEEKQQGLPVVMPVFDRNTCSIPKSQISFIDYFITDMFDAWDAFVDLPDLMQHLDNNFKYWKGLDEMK
# How it was run: as §2
# PDE5A1 (535–860) = PDE5A1 (535–860) (Homo sapiens, UniProt O76074); experiment: PDE enzymatic assay with 3H-cAMP or 3H-cGMP as substrates; assay type: biochemical
# How it was run: as §1
# LPS-induced TNFa release = conditions: read-out: IC50 of LPS-induced TNFa release, cited from earlier work
# mice [1] = experiment: Object recognition test; assay type: in vivo; conditions: i.p. 30 min prior to the test; for memory in the object recognition test: Fig. 5A
# How it was run: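 Male ICR mice (22–24 g) were housed at 22–23 °C on a 12-h light-dark cycle with free food and water. Test compound, rolipram or vehicle was given i.p. 30 min before testing. Mice were trained to tell a novel from a familiar object with a 24-hour delay. Exploration times (Tn, Tf) were recorded over 3 min. n = 8–9; one-way ANOVA with Dunnett's post hoc test.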
# PDE4D = conditions: read-out: IC50 against PDE4D; racemic Zl-n-91; cited from earlier work
# mice [2] = experiment: Open-field test; assay type: in vivo
# How it was run: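 Naive male ICR mice received test compound, rolipram or vehicle by i.p. injection. Thirty minutes later each was placed in the centre of an open-field box with its floor divided into 4 identical squares and explored for 5 min. Line crossings (all four paws over the line) and rears were counted. Means ± S.E., n = 8–9; one-way ANOVA with Dunnett's test.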
# [3] = Pharmacokinetic properties in mice; assay type: in vivo; conditions: 5 mg/kg
# How it was run: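 Male ICR mice were dosed at 5 mg/kg. The stock dosing sample was 10 mg test compound in 10 ml saline containing 1% DMSO, 40% 2-hydroxypropyl-β-cyclodextrin and 6% Solutol HS 15. It was vortexed and sonicated until fully dissolved.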
# mice [4] = conditions: at the same dose required for producing a memory-enhancing effect; cited from earlier work
# [5] = doses of 0.01–0.5 mg/kg, 30 min after injection
# Chain of PDE4B2B (Q07343 324-700): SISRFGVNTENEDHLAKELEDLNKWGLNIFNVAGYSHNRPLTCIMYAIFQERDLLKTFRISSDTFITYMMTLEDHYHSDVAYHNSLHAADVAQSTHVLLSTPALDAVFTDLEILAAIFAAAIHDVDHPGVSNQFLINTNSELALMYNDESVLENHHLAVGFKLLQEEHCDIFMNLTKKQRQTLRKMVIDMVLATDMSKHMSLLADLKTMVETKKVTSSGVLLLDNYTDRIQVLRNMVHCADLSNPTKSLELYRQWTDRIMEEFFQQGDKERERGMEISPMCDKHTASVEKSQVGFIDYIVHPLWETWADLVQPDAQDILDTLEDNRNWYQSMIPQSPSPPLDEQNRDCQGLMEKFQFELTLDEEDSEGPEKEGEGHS
smiles,measurement,setting,value
"CC(C)CC(=O)c1ccc(OC(F)F)c(O[C@H]2CCOC2)c1 [(S)-Zl-n-91, 1-(4-(difluoromethoxy)-3-((tetrahydrofuran-3-yl)oxy)phenyl)-3-methylbutan-1-one]",IC50,PDE4B2B,20 ± 4 nM
same,IC50,PDE7A1 (130–482),17 ± 3 µM
same,IC50,PDE11A4 (563–934),23 ± 4 µM
same,IC50,PDE10A2 (448–789),16 ± 1 µM
same,IC50,PDE3A1 (665–1141),46 ± 3 µM
same,IC50,PDE2A3 (580–941),83 ± 12 µM
same,IC50,PDE9A1 (181–506),84 ± 10 µM
same,IC50,PDE8A1 (480–820),8.6 ± 0.7 µM
same,IC50,PDE5A1 (535–860),130 ± 23 µM
"CC(C)CC(=O)c1ccc(OC(F)F)c(OC2CCOC2)c1 (centres unmarked) [Zl-n-91, 1-(4-(difluoromethoxy)-3-((tetrahydrofuran-3-yl)oxy)phenyl)-3-methylbutan-1-one]",IC50,LPS-induced TNFa release; whole blood cell,40 nM
same,memory in the object recognition test,mice [1],enhanced memory
same,IC50,PDE4D,26 nM
same,locomotor activity,mice [2],not altered
same,sedation,mice [2]; dose of 0.5 mg/kg,does not produce sedation
same,line crossings,mice [2]; [5],altered neither
same,rears,mice [2]; [5],altered neither
same,CL(F),"[3]; PO, male mice",20.5 L/h/kg
same,F (bioavailability),"[3]; PO, male mice",33.3%
same,AUC,"[3]; male, ICR, mouse, plasma, iv",728 ng·h/mL
same,AUC(0-t),"[3]; male, ICR, mouse, plasma, iv",725 ng·h/mL
same,C0,"[3]; male, ICR, mouse, plasma, iv",6030 ng/mL
same,MRT inf,"[3]; male, ICR, mouse, plasma, iv",20.4 min
same,Vd,"[3]; male, ICR, mouse, plasma, iv",2.31 L/kg
same,clearance,"[3]; male, ICR, mouse, plasma, iv",115 mL/min/kg
same,half-life,"[3]; male, ICR, mouse, plasma, iv",37.2 min
same,AUC,"[3]; male, ICR, mouse, plasma, po",244 ng·h/mL
same,AUC(0-t),"[3]; male, ICR, mouse, plasma, po",241 ng·h/mL
same,Cmax,"[3]; male, ICR, mouse, plasma, po",96.5 ng/mL
same,Tmax,"[3]; male, ICR, mouse, plasma, po",2 h
same,Vd/F,"[3]; male, ICR, mouse, plasma, po",39.9 L/kg
same,half-life,"[3]; male, ICR, mouse, plasma, po",81 min
"COc1ccc([C@]2(C#N)CC[C@@H](C(=O)O)CC2)cc1OC1CCCC1 [cilomilast, reference compound]",IC50,LPS-induced TNFa release; whole blood,> 10000 nM
COc1ccc(C2CNC(=O)C2)cc1OC1CCCC1 (centres unmarked) [rolipram],locomotor activity,mice [4],decreased locomotor activity
same,increase of discrimination ratio (Tn-Tf)/(Tn+Tf),"mice [1]; 0.3 mg/kg, versus vehicle",about 4 times
same,memory in the object recognition test,mice [1],enhanced memory
